Experimental data from article PMC9065685 (Bioorganic Chemistry, 2022).
Values after ≈ are worked out from the molar mass of the structure shown. Values joined by “and” are separate entries in the source; they are usually repeats but may differ in a detail not shown here. Equal entries are not always repeated.

Legend:
Bacillus subtilis = assay: Disc diffusion antibacterial susceptibility test; format: cell-based; details: 18 h at 37 °C, mean ± SD, triplicate, NI = No inhibition
In short: (§1)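 Bacteria came from a university microbiology laboratory stock. Colonies were suspended in sterile 0.85% saline and matched to McFarland 0.5, then swabbed evenly onto Mueller-Hinton agar. 6 mm filter-paper discs carrying test compound were laid on the agar. Plates were incubated 18 h at 37 °C and inhibition zone diameters measured in mm. Three repeats, reported as mean ± SD.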

Escherichia coli = assay: Disc diffusion antibacterial susceptibility test; format: cell-based; details: mean ± SD, triplicate, NI = No inhibition
In short: as §1

Salmonella typhi = assay: Disc diffusion antibacterial susceptibility test; format: cell-based; details: mean ± SD, triplicate, NI = No inhibition
In short: as §1

Pseudomonas aeruginosa = assay: Disc diffusion antibacterial susceptibility test; format: cell-based; details: mean ± SD, triplicate, NI = No inhibition
In short: as §1

Aspergillus niger = assay: Mycelial growth inhibition; format: cell-based; details: 5 days incubation, mean ± SD, triplicate, NI = No inhibition
Aspergillus flavus = assay: Mycelial growth inhibition; format: cell-based; details: 5 days incubation, mean ± SD, triplicate, NI = No inhibition
B. subtilis = assay: MIC and MBC by micro-broth dilution; format: cell-based; details: Bacillus subtilis
In short: (§2)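 Broth microdilution in Mueller-Hinton broth, using a two-fold test compound series over 0.125 to 128 µg/mL. Wells received 5 µL of inoculum at 10⁴–10⁵ CFU/mL, diluted from a 0.5 McFarland suspension. Each plate had growth (no compound) and sterility controls. After 24 h at 37 °C, 0.5% (w/v) triphenyl tetrazolium chloride was added for a further 24 h at 37 °C. Red colour indicated growth, and MIC/MBC were read visually.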

[1] = system: tested strains (pathogenic bacteria); assay: MIC and MBC by micro-broth dilution, over the tested strains; format: cell-based; details: for MBC: read-out: MBC values against the tested organisms; for MIC: read-out: MIC values against the tested strains
In short: as §2

brine shrimps nauplii = assay: Brine shrimp lethality assay; format: in vivo; details: brine shrimp lethality bioassay, 24 h and 48 h
In short: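 Test compound was dissolved in DMSO and made up to 5 ml with NaCl solution at four concentrations. Ten nauplii per vial, each concentration run three times; control vial held 10 nauplii in 5 ml seawater. Vials stood at room temperature for 24 h and 48 h. Survivors were counted under a magnifying glass, and average % mortality was calculated per concentration.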

| Structure (SMILES) | Diameter of inhibition zone, B. subtilis (+ve) (Bacillus subtilis) | Diameter of inhibition zone, E. coli (-ve) (Escherichia coli) | Diameter of inhibition zone, S. typhi (-ve) (Salmonella typhi) | Diameter of inhibition zone, P. aeruginosa (-ve) (Pseudomonas aeruginosa) | % inhibition of fungal mycelial growth in mm (20 μg/μL), Aspergillus niger (Aspergillus niger) | % inhibition of fungal mycelial growth in mm (20 μg/μL), Aspergillus. flavus (Aspergillus flavus) | MIC (B. subtilis) | MBC [1] | MIC [1] | % death of brine shrimp (level of toxicity) (brine shrimps nauplii) |
| --- | --- | --- | --- | --- | --- | --- | --- | --- | --- | --- |
| CC[C@H]1OC(=O)[C@H](C)[C@@H](O[C@H]2C[C@@](C)(OC)[C@@H](O)[C@H](C)O2)[C@H](C)[C@@H](O[C@@H]2O[C@H](C)C[C@H](N(C)C)[C@H]2O)[C@](C)(O)C[C@@H](C)CN(C)[C@H](C)[C@@H](O)[C@]1(C)O [Azithromycin, reference compound] | 18.5 ± 0.3 mm | **17.25 ± 0.1 mm | **18 ± 0.2 mm | **18.5 ± 0.3 mm |  |  |  |  |  |  |
| C[C@@H]1[C@H](O)[C@@H](C)/C=C/C=C/CC/C=C/C=C/C=C/C=C/C(O[C@H]2O[C@H](C)[C@@H](O)[C@H](N)[C@@H]2O)CC2O[C@](O)(CC(O)C(O)CCC(O)CC(O)CC(O)CC(=O)O[C@H]1C)CC(O)C2C(=O)O (some centres unmarked) [Nystatin, reference compound] |  |  |  |  | **65.4 ± 1.0% | **64.1 ± 1.0% |  |  |  |  |
| CCCCCCCCCCCC(=O)OC[C@H]1O[C@@H](n2cc(C)c(=O)[nH]c2=O)C[C@@H]1O [analog 2, 5́-O-(Lauroyl)thymidine] |  | *13.00 ± 0.1 mm | *14.50 ± 0.3 mm | *12.75 ± 0.1 mm | *60.16 ± 1.2% | *82.76 ± 1.0% | 0.125 µg/mL (≈ 0.294 µM) | 8 to 16 µg/mL (≈ 18.8 to 37.7 µM) | 0.125 to 8 µg/mL (≈ 0.294 to 18.8 µM) | 36.25% |
| CCCCCCCCCCCC(=O)OC[C@H]1O[C@@H](n2cc(C)c(=O)[nH]c2=O)C[C@@H]1OC(=O)c1ccc(C(C)(C)C)cc1 [analog 3, 3́-O-(4-t-Butylbenzoyl)-5́-O-(lauroyl)thymidine] | 13.25 mm and 13.25 ± 0.2 mm |  | 9.75 ± 0.2 mm | *11.75 ± 0.4 mm | *65.25 ± 1.1% | *72.95 ± 1.0% |  | 8 to 16 µg/mL (≈ 13.7 to 27.4 µM) | 0.125 to 8 µg/mL (≈ 0.214 to 13.7 µM) |  |
| CCCCCCCCCCCCCC(=O)O[C@H]1C[C@H](n2cc(C)c(=O)[nH]c2=O)O[C@@H]1COC(=O)CCCCCCCCCCC [analog 4, 5́-O-Lauroyl-3́-O-(myristoyl)thymidine] | 12.75 mm and 12.75 ± 0.1 mm | *12.5 ± 0.2 mm |  |  |  |  |  |  |  |  |
| CCCCCCCCCCCCCCCC(=O)O[C@H]1C[C@H](n2cc(C)c(=O)[nH]c2=O)O[C@@H]1COC(=O)CCCCCCCCCCC [analog 5, 5′-O-Lauroyl-3′-O-(palmitoyl)thymidine] | 14.50 mm and 14.5 ± 0.1 mm | 9.00 ± 0.2 mm | *15.25 ± 0.2 mm | 8.50 ± 0.2 mm | 57.62 ± 1.1% | *81.55 ± 1.0% |  |  |  |  |
| CCCCCCCCCCCC(=O)OC[C@H]1O[C@@H](n2cc(C)c(=O)[nH]c2=O)C[C@@H]1OC(=O)c1ccc(Br)cc1 [analog 6, 3́-O-(4-Bromobenzoyl)-5́-O-(lauroyl)thymidine] |  |  | 9.5 ± 0.1 mm |  |  |  |  |  |  | 38.75% |
